In PubChem BioAssay one finds GFP response vs DMSO, GFP response relative to DMSO and GFP response, % of DMSO data, which are given here for 11 compounds.

A short description of assay [1]: hit retest on RPL19A-GFP reporter strain – cell-based, S. cerevisiae, flow cytometry, cherry picks, mother/daughter gates, confirmation (AID 2270;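 active = GFP response below 50% of the DMSO control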). To be noted: 3 h, at 10 µM, stronger effect = lower value, 100 = same GFP as DMSO wells.
Assay [2] is described as follows: yeast TOR pathway reporter LAP4-GFP change – cell-based, cherry picks, flow cytometry, mother/daughter gates, confirmation (AID 2271;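 active = GFP response above 150% of the DMSO control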;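 note: ratio of sample to DMSO plate mean so 100% equals DMSO level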). To be noted: S. cerevisiae LAP4-GFP strain, 3 h, at 10 µM, stronger effect = higher value, 100 means same as DMSO control. The procedure, abridged: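 Test system: GFP-fusion yeast strain. Medium: synthetic complete (SC) yeast growth medium. Timing: 3 h treatment at 30 °C with rotation. Measured by: GFP by flow cytometry. Control set: positive rapamycin (400 ng/mL), negative DMSO.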
Background: Flow cytometry measures light scatter and fluorescence of single cells or particles in a stream.

Assay [3] in a line: TOR pathway reporter MEP2-GFP, retest of hits – S. cerevisiae, flow cytometry GFP, cherry picks, confirmation (AID 2272;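 active = GFP response above 150% of the DMSO control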;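 note: ratio of well signal to plate DMSO mean so 100% equals DMSO level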). To be noted: S. cerevisiae MEP2-GFP strain, 3 h, at 10 µM, stronger effect = higher value.
A short description of assay [4]: yeast AGP1-GFP fluorescence change, single-dose – cell-based, flow cytometry, S. cerevisiae, cherry picks, confirmation (AID 2273).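 Note: median GFP channel fluorescence over the whole cell population gate.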 To be noted: S. cerevisiae AGP1-GFP strain, 3 h, at 10 µM.
Assay [5] can be described thus: TOR pathway CIT2 reporter hit retest – S. cerevisiae, GFP fusion, cherry picks, mother/daughter gates, confirmation (AID 2274). To be noted: S. cerevisiae CIT2-GFP strain, flow cytometry, 3 h, at 10 µM, stronger effect = higher value.
Setting [6] is: measured here: daughter cell gate.
Where [7] appears, read: measured here: mother cell gate.
Where [8] appears, read: measured here: daughter cell gate response.
[9] abbreviates: measured here: mother cell gate response.

Active and inactive are the calls of the source.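 Rule for the calls, unless noted: active = GFP response above 150% of the DMSO level; inconclusive = fewer than 70 events counted for a yeast strain; inactive = the rest.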

`NC(=O)c1ccccc1OCC(=O)c1ccc(Cl)cc1`: the GFP response vs DMSO in assay [1] was 100% (inactive); in assay [1] (setting [6]) it was 101%; in assay [1] (setting [7]) it was 99%; in assay [3], 99.3% (inactive). The figures for the GFP response relative to DMSO in assay [2], in assay [2] (setting [8]) and in assay [2] (setting [9]) were 96.5% (inactive), 96% and 97.4%, respectively. Besides, the GFP response, % of DMSO in assay [4] was 102% (inactive); in assay [5] it was 100% (inactive); in assay [5] (setting [6]), 97.6%; in assay [5] (setting [7]), 100%.

Turning to `COc1ccc(-c2cc(=O)n(-c3nc4ccccc4[nH]3)[nH]2)cc1`, the GFP response vs DMSO is 98.6% (inactive) in assay [1], 101% in assay [1] (setting [6]), 99.3% in assay [1] (setting [7]) and 103% (inactive) in assay [3]. The figures for the GFP response relative to DMSO in assay [2], in assay [2] (setting [8]) and in assay [2] (setting [9]) were 117% (inactive), 119% and 113%, respectively. In addition, the GFP response, % of DMSO in assay [4] is 98% (inactive); in assay [5] it was 95.9% (inactive); in assay [5] (setting [6]), 97.4%; in assay [5] (setting [7]), 94.4%.

For `CCCCCCCCn1c(=O)c(C(=O)OCC)c(O)c2ccccc21`, the GFP response vs DMSO was 98.4% (inactive) in assay [1], 99.4% in assay [1] (setting [6]), 99.4% in assay [1] (setting [7]) and 100% (inactive) in assay [3]. The GFP response relative to DMSO is 92.8% (inactive) in assay [2], 92.8% in assay [2] (setting [8]) and 92.9% in assay [2] (setting [9]). Besides, the GFP response, % of DMSO in assay [4] is 99.3% (inactive); in assay [5], 101% (inactive); in assay [5] (setting [6]), 101%; in assay [5] (setting [7]), 101%.

In the case of `COc1ccc(CNC(=O)c2c(O)c3ccccc3n(C)c2=O)cc1OC`, the GFP response vs DMSO in assay [1] was 96.9% (inactive); in assay [1] (setting [6]), 97.8%; in assay [1] (setting [7]) it was 96.7%; in assay [3], 110% (inactive). Besides, the GFP response relative to DMSO in assay [2] is 90.6% (inactive); in assay [2] (setting [8]), 92.9%; in assay [2] (setting [9]) it was 91.3%. Moreover, the GFP response, % of DMSO is 99.1% (inactive) in assay [4], 103% (inactive) in assay [5], 105% in assay [5] (setting [6]) and 103% in assay [5] (setting [7]).

As to `Cc1ccc(Oc2nc(-c3ccccn3)nc3ccccc23)cc1`, the GFP response vs DMSO in assay [1] is 98.2% (inactive); in assay [1] (setting [6]) it was 94.7%; in assay [1] (setting [7]), 97.8%; in assay [3], 103% (inactive). In addition, the GFP response relative to DMSO in assay [2] is 110% (inactive); in assay [2] (setting [8]), 107%; in assay [2] (setting [9]), 110%. Besides, the GFP response, % of DMSO in assay [4] was 92.2% (inactive); in assay [5], 91.5% (inactive); in assay [5] (setting [6]) it was 92%; in assay [5] (setting [7]) it was 90.7%.

Regarding `O=C(Nc1ccccc1N1CCOCC1)c1ccc([N+](=O)[O-])o1`, the GFP response vs DMSO is 58.5% (inactive) in assay [1], 82.8% in assay [1] (setting [6]), 47.8% in assay [1] (setting [7]) and 90.5% (inactive) in assay [3]. Moreover, the GFP response relative to DMSO in assay [2] is 128% (inactive); in assay [2] (setting [8]), 104%; in assay [2] (setting [9]) it was 116%. Besides, the GFP response, % of DMSO in assay [4] was 87.6% (inactive); in assay [5] it was 63.9% (inactive); in assay [5] (setting [6]) it was 77.5%; in assay [5] (setting [7]), 55.2%.

In the case of `CCC(=O)Nc1nc(C)c(-c2csc(Nc3cccc(C(=O)O)c3)n2)s1`, the GFP response vs DMSO in assay [1] is 97.3% (inactive); in assay [1] (setting [6]), 97.8%; in assay [1] (setting [7]), 97.3%; in assay [3] it was 101% (inactive). In addition, the GFP response relative to DMSO is 85.8% (inactive) in assay [2], 89.8% in assay [2] (setting [8]) and 87.3% in assay [2] (setting [9]). Moreover, the GFP response, % of DMSO in assay [4] is 94.8% (inactive); in assay [5], 100% (inactive); in assay [5] (setting [6]), 101%; in assay [5] (setting [7]), 100%.

On to `O=C1C=CC(=O)N1c1ccc(O)cc1`, for which the GFP response vs DMSO was 96.6% (inactive) in assay [1], 96.9% in assay [1] (setting [6]), 85.9% in assay [1] (setting [7]) and 100% (inactive) in assay [3]. Also, the GFP response relative to DMSO in assay [2] is 196% (active); in assay [2] (setting [8]), 192%; in assay [2] (setting [9]), 192%. In addition, the GFP response, % of DMSO in assay [4] was 90% (inactive); in assay [5], 96.9% (inactive); in assay [5] (setting [6]), 116%; in assay [5] (setting [7]), 84.3%.

As to `CC[n+]1cc(C)ccc1/C=C/c1ccc(N(C)C)cc1`, the GFP response vs DMSO in assay [1] is 104% (inactive); in assay [1] (setting [6]), 106%; in assay [1] (setting [7]), 103%; in assay [3], 162% (inactive). The GFP response relative to DMSO in assay [2] is 134% (inactive); in assay [2] (setting [8]), 138%; in assay [2] (setting [9]), 128%. In addition, the GFP response, % of DMSO is 104% (inactive) in assay [4], 134% (inactive) in assay [5], 141% in assay [5] (setting [6]) and 126% in assay [5] (setting [7]).

For the compound `O=S(=O)(Nc1nc2ccccc2nc1Cl)c1ccc2ccccc2c1`, the GFP response vs DMSO is 98.4% (inactive) in assay [1], 97.9% in assay [1] (setting [6]), 98.1% in assay [1] (setting [7]) and 96.8% (inactive) in assay [3]. In addition, the GFP response relative to DMSO in assay [2] was 95.7% (inactive); in assay [2] (setting [8]) it was 92.6%; in assay [2] (setting [9]) it was 97.3%. In addition, the GFP response, % of DMSO in assay [4] was 95.9% (inactive); in assay [5], 88.6% (inactive); in assay [5] (setting [6]), 88.4%; in assay [5] (setting [7]) it was 88.2%.

For `CC(=O)c1ccc(Sc2ccccn2)c([N+](=O)[O-])c1`, the GFP response vs DMSO in assay [1] was 98.4% (inactive); in assay [1] (setting [6]) it was 99.4%; in assay [1] (setting [7]), 95.8%; in assay [3], 102% (inactive). Further, the GFP response relative to DMSO in assay [2] was 99.2% (inactive); in assay [2] (setting [8]), 99.2%; in assay [2] (setting [9]) it was 97.2%. Further, the GFP response, % of DMSO is 93.1% (inactive) in assay [4], 101% (inactive) in assay [5], 103% in assay [5] (setting [6]) and 99.7% in assay [5] (setting [7]).
